From ChEMBL document CHEMBL2417369, “Synthesis and evaluation of heteroaryl substituted diazaspirocycles as scaffolds to probe the ATP-binding site of protein kinases” (Bioorg Med Chem, 2013)

Experiments:
[1] = molecular target: Vascular endothelial growth factor receptor 2 (Homo sapiens) (UniProt P35968); test: Inhibition of KDR (unknown origin) at 30 uM by microfluidic mobility shift assay relative to control
How it was run: (§1)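 Single-point screen at 30 µM test compound across a 24-kinase panel in a microfluidic assay format. ATP was set near each enzyme's Km,[ATP]. […] The pan-AGC inhibitor H-89 served as an internal control on every assay plate.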

[2] = molecular target: Fibroblast growth factor receptor 4 (Homo sapiens) (UniProt P22455); test: Inhibition of FGFR4 (unknown origin) at 30 uM by microfluidic mobility shift assay relative to control; how it was run: as §1
[3] = molecular target: AMP-activated protein kinase, AMPK (Homo sapiens) (UniProt P54646+O43741+P54619+Q9UGJ0+Q9Y478+Q13131+Q9UGI9); test: Inhibition of AMPK (unknown origin) at 30 uM by microfluidic mobility shift assay relative to control; type: protein-complex assay; how it was run: as §1
[4] = molecular target: T1, Serine/threonine-protein kinase D3 (Homo sapiens) (UniProt O94806); test: Inhibition of PKD3 (unknown origin) at 30 uM by microfluidic mobility shift assay relative to control
T1 sequence (whole entry): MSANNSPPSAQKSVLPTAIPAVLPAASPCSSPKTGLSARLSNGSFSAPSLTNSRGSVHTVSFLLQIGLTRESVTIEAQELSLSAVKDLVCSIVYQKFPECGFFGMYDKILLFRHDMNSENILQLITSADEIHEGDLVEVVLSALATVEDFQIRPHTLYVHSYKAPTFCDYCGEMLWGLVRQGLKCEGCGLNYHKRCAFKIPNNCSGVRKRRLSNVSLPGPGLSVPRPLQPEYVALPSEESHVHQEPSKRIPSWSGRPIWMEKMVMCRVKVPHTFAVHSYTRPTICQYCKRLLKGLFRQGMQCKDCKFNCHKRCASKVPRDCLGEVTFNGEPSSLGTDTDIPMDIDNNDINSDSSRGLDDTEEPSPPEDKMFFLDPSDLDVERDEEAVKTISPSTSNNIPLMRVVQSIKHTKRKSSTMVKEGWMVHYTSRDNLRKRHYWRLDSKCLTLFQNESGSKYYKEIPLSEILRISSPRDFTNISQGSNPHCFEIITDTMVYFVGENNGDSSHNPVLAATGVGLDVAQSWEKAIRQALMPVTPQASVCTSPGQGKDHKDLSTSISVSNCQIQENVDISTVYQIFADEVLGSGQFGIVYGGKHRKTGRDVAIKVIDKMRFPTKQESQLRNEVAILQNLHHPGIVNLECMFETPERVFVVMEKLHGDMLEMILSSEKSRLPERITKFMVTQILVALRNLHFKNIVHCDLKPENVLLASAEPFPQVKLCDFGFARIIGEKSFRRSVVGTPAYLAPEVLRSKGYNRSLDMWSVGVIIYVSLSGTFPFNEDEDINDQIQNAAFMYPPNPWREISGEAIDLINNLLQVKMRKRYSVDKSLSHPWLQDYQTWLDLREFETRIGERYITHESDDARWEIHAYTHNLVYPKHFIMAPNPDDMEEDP
How it was run: (§2)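 Single-point screen against a 24-kinase panel in a commercial microfluidic assay format. Compounds were tested at 30 µM, with ATP at approximately the Km,[ATP] of each enzyme. H-89 was included on each assay plate as an internal control.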

[5] = molecular target: T2, Testis-specific serine/threonine-protein kinase 2 (Homo sapiens) (UniProt Q96PF2); test: Inhibition of TSSK2 (unknown origin) at 30 uM by microfluidic mobility shift assay relative to control; how it was run: as §2
T2 sequence (whole entry): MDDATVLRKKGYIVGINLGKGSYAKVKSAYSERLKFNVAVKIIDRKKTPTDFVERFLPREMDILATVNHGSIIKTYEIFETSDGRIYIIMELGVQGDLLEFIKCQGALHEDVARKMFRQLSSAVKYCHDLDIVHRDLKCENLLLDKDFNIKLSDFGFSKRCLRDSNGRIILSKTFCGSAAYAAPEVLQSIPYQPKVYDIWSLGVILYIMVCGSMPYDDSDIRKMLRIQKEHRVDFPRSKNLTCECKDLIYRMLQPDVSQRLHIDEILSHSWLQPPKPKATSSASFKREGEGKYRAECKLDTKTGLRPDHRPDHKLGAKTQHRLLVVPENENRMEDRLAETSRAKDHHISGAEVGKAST

[6] = molecular target: Serine/threonine-protein kinase MARK2 (Homo sapiens) (UniProt Q7KZI7); test: Inhibition of MARK2 (unknown origin) at 30 uM by microfluidic mobility shift assay relative to control; how it was run: as §1
[7] = molecular target: Protein kinase C delta type (Homo sapiens) (UniProt Q05655); test: Inhibition of PKCdelta (unknown origin) at 30 uM by microfluidic mobility shift assay relative to control; how it was run: as §1
[8] = molecular target: T3, Inhibitor of nuclear factor kappa-B kinase subunit beta (Homo sapiens) (UniProt O14920); test: Inhibition of IKKbeta (unknown origin) at 30 uM by microfluidic mobility shift assay relative to control; how it was run: as §1
T3 sequence (whole entry): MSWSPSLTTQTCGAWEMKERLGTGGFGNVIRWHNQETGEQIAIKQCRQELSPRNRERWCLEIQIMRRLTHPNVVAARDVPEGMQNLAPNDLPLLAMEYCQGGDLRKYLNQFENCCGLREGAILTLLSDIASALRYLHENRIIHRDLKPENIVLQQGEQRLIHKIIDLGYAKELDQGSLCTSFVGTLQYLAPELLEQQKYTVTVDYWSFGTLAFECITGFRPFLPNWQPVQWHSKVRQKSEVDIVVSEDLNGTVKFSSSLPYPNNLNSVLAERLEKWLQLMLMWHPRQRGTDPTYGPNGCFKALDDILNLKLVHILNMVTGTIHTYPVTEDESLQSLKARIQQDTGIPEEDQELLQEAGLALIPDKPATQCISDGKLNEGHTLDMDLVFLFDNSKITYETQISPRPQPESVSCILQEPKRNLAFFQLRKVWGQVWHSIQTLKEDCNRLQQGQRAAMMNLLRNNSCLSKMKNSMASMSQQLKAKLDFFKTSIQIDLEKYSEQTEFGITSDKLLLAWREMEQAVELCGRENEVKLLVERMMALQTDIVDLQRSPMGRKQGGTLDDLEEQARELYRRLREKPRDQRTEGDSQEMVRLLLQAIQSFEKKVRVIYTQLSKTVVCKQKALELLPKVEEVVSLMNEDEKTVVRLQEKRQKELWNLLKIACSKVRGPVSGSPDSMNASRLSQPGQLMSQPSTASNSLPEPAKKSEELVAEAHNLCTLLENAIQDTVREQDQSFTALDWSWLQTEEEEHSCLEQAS

[9] = species on record: Homo sapiens; test: Inhibition of CSNK1 (unknown origin) at 30 uM by microfluidic mobility shift assay relative to control; how it was run: as §1

Chain of Vascular endothelial growth factor receptor 2 (Homo sapiens) (P35968 whole entry): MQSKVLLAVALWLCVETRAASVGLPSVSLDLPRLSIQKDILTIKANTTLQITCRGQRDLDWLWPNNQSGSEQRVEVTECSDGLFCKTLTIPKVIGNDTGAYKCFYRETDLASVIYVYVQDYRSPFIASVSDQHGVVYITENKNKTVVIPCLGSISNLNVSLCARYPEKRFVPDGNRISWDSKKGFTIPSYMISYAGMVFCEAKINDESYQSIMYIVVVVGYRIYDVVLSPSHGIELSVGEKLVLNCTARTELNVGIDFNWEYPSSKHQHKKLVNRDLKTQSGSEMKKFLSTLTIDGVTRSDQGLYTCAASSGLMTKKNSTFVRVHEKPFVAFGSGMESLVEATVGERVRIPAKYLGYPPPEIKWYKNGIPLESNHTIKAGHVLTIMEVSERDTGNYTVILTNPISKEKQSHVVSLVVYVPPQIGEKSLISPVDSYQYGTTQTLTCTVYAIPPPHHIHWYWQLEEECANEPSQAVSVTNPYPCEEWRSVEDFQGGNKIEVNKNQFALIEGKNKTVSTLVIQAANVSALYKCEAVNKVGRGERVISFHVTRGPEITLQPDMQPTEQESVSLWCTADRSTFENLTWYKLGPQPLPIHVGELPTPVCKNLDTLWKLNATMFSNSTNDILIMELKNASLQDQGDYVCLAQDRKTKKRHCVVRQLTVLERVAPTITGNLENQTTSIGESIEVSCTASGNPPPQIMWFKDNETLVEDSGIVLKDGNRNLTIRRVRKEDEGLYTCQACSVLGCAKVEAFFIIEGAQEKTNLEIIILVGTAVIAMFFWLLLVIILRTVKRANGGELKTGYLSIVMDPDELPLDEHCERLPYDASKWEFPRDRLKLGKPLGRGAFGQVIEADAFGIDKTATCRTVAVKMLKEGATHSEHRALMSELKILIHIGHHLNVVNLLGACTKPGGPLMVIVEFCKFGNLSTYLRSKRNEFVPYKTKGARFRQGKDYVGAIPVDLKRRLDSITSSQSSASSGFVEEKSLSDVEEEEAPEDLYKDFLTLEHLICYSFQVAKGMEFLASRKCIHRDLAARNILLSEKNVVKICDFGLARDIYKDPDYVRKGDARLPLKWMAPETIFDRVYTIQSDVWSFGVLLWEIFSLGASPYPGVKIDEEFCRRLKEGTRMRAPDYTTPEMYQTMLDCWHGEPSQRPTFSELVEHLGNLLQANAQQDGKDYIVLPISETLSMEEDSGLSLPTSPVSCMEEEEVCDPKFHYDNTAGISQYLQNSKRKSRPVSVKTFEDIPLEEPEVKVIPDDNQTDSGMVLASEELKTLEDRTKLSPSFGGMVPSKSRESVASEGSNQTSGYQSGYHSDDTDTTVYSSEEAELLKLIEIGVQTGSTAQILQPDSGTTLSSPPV
Chain of Protein kinase C delta type (Homo sapiens) (Q05655 whole entry, looked up): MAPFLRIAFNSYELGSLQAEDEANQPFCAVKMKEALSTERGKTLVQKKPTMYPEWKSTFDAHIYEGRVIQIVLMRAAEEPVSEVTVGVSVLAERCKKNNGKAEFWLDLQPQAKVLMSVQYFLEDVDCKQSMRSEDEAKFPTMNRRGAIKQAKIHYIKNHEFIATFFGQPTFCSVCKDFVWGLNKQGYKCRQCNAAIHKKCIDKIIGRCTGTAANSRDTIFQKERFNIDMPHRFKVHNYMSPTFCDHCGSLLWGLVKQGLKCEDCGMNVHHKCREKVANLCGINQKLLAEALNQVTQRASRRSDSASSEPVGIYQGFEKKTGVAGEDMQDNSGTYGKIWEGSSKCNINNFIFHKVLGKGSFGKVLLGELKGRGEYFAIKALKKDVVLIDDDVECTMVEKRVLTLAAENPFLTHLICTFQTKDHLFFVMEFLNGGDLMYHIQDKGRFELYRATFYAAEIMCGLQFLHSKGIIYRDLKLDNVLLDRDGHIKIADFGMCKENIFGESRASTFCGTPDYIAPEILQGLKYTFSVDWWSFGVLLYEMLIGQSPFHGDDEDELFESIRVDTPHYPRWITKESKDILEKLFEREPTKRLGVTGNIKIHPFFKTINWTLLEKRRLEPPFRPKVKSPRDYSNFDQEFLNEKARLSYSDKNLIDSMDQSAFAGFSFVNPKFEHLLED
Chain of Fibroblast growth factor receptor 4 (Homo sapiens) (P22455 22-802 limits assumed): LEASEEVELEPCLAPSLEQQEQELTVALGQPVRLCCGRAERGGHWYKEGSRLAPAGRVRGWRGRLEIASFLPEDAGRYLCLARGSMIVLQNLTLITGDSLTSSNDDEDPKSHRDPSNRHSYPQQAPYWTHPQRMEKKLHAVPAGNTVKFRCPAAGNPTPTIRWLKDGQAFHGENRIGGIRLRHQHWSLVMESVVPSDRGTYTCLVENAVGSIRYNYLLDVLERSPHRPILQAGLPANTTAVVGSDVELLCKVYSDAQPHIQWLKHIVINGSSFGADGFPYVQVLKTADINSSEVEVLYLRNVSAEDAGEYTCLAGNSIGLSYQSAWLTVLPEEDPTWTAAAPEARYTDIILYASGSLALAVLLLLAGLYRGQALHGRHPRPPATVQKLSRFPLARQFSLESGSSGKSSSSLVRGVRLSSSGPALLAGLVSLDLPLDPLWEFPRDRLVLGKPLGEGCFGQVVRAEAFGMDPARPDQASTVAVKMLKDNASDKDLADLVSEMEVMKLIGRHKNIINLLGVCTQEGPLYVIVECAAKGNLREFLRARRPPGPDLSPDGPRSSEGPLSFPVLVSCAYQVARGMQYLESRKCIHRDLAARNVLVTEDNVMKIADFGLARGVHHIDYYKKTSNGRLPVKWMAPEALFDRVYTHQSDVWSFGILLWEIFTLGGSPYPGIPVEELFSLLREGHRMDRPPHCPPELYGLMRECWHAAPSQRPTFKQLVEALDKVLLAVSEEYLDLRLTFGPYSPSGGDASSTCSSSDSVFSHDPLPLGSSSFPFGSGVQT
Chain of Serine/threonine-protein kinase MARK2 (Homo sapiens) (Q7KZI7 whole entry): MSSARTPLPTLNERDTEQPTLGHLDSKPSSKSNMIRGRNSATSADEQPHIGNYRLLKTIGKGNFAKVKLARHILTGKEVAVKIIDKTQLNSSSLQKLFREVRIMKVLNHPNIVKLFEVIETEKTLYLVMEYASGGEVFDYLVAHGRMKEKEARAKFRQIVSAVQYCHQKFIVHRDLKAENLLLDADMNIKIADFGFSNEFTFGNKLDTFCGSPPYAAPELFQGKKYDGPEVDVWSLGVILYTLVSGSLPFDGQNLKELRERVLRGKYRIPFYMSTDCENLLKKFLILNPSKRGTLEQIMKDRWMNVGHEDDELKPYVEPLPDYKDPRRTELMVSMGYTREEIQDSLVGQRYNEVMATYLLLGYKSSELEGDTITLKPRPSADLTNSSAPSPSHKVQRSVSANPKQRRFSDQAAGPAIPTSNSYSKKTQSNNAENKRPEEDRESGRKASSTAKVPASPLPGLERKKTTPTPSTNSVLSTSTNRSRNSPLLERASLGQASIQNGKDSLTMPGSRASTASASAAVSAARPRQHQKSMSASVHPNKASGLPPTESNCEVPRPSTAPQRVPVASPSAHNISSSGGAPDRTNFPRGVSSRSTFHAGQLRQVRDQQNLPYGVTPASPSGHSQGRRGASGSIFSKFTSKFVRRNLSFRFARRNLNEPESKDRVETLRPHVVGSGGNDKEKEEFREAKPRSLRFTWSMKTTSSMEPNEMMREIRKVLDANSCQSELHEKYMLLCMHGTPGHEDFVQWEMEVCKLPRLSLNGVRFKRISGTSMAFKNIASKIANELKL

Row | inhibition [1] | inhibition [2] | inhibition [3] | inhibition [4] | inhibition [5] | inhibition [6] | inhibition [7] | inhibition [8] | inhibition [9] | Compound
1 | 35% | 4% | 66% | 53% | 25% | 72% | 79% | 100% | 11% | c1ccc(C2CCNC3(CCN(c4ncnc5[nH]cnc45)CC3)C2)cc1 (racemic)
2 | 11% | 0% | 78% | 81% | 32% | 60% | 75% | 95% | 11% | c1ccc(CC2CCNC3(CCN(c4ncnc5[nH]cnc45)CC3)C2)cc1 (racemic)
3 | 31% | 7% | 70% | 25% | 7% | 47% | 27% | 83% | 14% | c1ccc(CC2CCC3(CCN(c4ncnc5[nH]cnc45)CC3)NC2)cc1 (racemic)
